Reference: paper PMC5933427 (Chemical Science, 2016)

Key:
HeLa = assay: MTT cytotoxicity assay; format: cell-based, human; conditions: read-out: IC50 HeLa, 48 h
In short: (§1)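 Cancer lines and normal LO2 cells were incubated with test compound for 48 h before viability was assessed. IC50 values reported as means ± SD.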

A549 = assay: MTT cytotoxicity assay; format: cell-based, human; conditions: 48 h; for IC50: read-out: IC50 A549, MTT
In short: as §1

[1] = test system: cisplatin-resistant A549 (A549R); assay: MTT cytotoxicity assay; format: cell-based, human; conditions: for cross-resistance with cisplatin: cisplatin-resistant A549R cells; for IC50: read-out: IC50 A549R, 48 h, MTT
In short: as §1

MDB-MA-231 = assay: MTT cytotoxicity assay; format: cell-based, human; conditions: read-out: IC50 MDB-MA-231, 48 h
In short: as §1

PC3 = assay: MTT cytotoxicity assay; format: cell-based, human; conditions: read-out: IC50 PC3, 48 h
In short: as §1

LO2 = assay: MTT cytotoxicity assay; format: cell-based; conditions: read-out: IC50 LO2, 48 h, human normal liver cells
In short: as §1

[2] = Lipophilicity, shake-flask log Po/w; format: physicochemical; conditions: octanol/water
A549 cells [3] = assay: MMP analysis, JC-1 flow cytometry; format: cell-based, human; conditions: A549, 10 μM, 6 h, control 6.6 ± 0.7%
A549 cells [4] = assay: Intracellular ATP quantification; format: cell-based, human; conditions: for intracellular ATP level: A549, 10 μM, 6 h, control 86.3 ± 1.0 nM; for impact on intracellular ATP levels: A549, 6 h, versus control cells
In short: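 A549 cells exposed for 6 h to vehicle or to test compound across several concentrations. Intracellular ATP content measured and reported in nM, relative to vehicle-treated control cells.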

A549 cells [5] = assay: Mitochondrial bioenergetics, Seahorse OCR; format: cell-based, human; conditions: for non-mitochondrial respiration: after rotenone/antimycin A; for ATP production (coupled respiration, OCR): oligomycin; for ATP production (coupled respiration, OCR) / basal OCR: versus control
In short: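 Oxygen consumption rate of treated A549 cells measured on a Seahorse XF24 analyser. Sequential injections: oligomycin 0.75 μM, FCCP 0.6 μM, then rotenone 0.5 μM plus antimycin A 0.5 μM. OCR normalised to protein by BCA assay. Basal respiration = basal OCR minus post-rotenone/antimycin OCR. ATP-linked respiration = basal minus post-oligomycin OCR. Non-mitochondrial respiration = OCR remaining after rotenone/antimycin.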

A549 cells [6] = assay: Intracellular ROS detection, H2DCFDA flow cytometry; format: cell-based, human; conditions: A549, 10 μM, 6 h
A549 cells [7] = assay: MTT viability with NAC pretreatment; format: cell-based, human; conditions: A549, NAC 10 mM 1 h, then 24 h
A549 cells [8] = assay: Cell cycle analysis, PI flow cytometry; format: cell-based, human; conditions: A549, 2.5 μM, 24 h; control 57.4 ± 3.1%
[9] = test system: caspase-3/7 in A549 cells; assay: Caspase-3/7 activity, Caspase-Glo assay; format: cell-based, human; conditions: A549, 10 μM, 12 h
A549 cells [10] = assay: MTT viability with z-VAD-fmk pretreatment; format: cell-based, human; conditions: A549, z-VAD-fmk 50 μM 2 h, then 24 h
A549 cells [11] = assay: Annexin V/PI double staining, flow cytometry; format: cell-based, human; conditions: 24 h; for apoptotic cells: A549, 10 μM, control 1.4 ± 0.02%; for effect of NAC pre-treatment on apoptosis-inducing capability: A549, NAC 10 mM
In short: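 A549 cells treated with test compound for 24 h, then double-labelled with annexin V and PI and analysed by flow cytometry. Early apoptotic cells scored as annexin V-positive/PI-negative, and late apoptotic/necrotic cells as annexin V-positive/PI-positive. Both fractions were counted as apoptotic.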

[12] = Stability of complex 2 by 1H NMR; format: physicochemical; conditions: DMSO-d6/D2O (v/v, 7/3), 37 °C
[13] = target: bovine serum albumin (BSA) (Bos taurus, UniProt P02769); assay: Emission enhancement upon binding with BSA; conditions: molar ratio BSA : Ir(III) 8 : 1
A549/LO2 coculture = assay: Co-culture model of A549 and LO2 cells, annexin V/PI; format: cell-based, human; conditions: 10 μM, 24 h, A549 Hoechst-prelabeled
A549 cells [14] = assay: Microarray gene chip analysis; format: cell-based, human; conditions: A549, 3 μM, 24 h

Sequence of bovine serum albumin (BSA) (P02769 25-607): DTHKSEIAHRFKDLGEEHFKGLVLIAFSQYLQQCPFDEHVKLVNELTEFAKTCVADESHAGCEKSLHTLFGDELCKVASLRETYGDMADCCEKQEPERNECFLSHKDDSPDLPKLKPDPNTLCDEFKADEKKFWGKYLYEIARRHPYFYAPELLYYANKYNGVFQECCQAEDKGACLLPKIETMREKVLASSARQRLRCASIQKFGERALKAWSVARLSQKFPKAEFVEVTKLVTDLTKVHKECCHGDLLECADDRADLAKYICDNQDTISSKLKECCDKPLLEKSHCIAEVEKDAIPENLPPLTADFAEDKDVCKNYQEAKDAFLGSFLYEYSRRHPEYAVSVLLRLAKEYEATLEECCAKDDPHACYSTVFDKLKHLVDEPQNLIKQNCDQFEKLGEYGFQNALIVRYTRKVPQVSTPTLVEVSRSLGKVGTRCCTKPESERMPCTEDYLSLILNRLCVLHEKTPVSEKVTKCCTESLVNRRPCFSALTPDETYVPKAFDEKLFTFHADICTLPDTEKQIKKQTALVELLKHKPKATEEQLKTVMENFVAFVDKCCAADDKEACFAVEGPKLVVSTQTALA

With `ClCc1ccnc(-c2cc(CCl)ccn2)c1.F[P-](F)(F)(F)(F)F.Fc1c[c-]c(-c2ccccn2)c(F)c1.Fc1c[c-]c(-c2ccccn2)c(F)c1.[Ir+3]` [Complex 4] the IC50 (HeLa) was 1.8 ± 0.1 µM, the IC50 (A549) was 0.21 ± 0.02 µM and the cross-resistance with cisplatin [1] was “not cross-resistant with cisplatin”. It also gave an IC50 [1] of 0.74 ± 0.05 µM, an IC50 (MDB-MA-231) of 0.66 ± 0.05 µM and an IC50 (PC3) of 1.04 ± 0.09 µM. For the same compound, the IC50 (LO2) was 1.5 ± 0.1 µM, the “Lipophilicity (log Po/w)” value [2] was 2.12 and the “percentage of cells with mitochondrial membrane depolarization” value (A549 cells [3]) was 82.4 ± 7.6%. For the same compound, the “intracellular ATP level” value (A549 cells [4]) was 20.2 ± 3.3 nM, the “impact on intracellular ATP levels” value (A549 cells [4]) was “significant dose-dependent decrease” and the non-mitochondrial respiration (A549 cells [5]) was “decrease”. For the same compound, the “ATP production (coupled respiration, OCR)” value (A549 cells [5]) was “dose-dependent decrease”, the “basal OCR” value (A549 cells [5]) was “decrease” and the “increase of mean fluorescent intensity (MFI) of DCF” value (A549 cells [6]) was about 13.7 fold. The “effect of NAC pre-treatment on antiproliferative potency” value (A549 cells [7]) was “significantly diminishes”, the “percentage of cells in the G0/G1 phase” value (A549 cells [8]) was 88.8 ± 5.2% and the “increase of caspase-3/7 activity” value [9] was about 1.7 fold. For the same compound, the “effect of z-VAD-fmk pre-treatment on antiproliferative activity” value (A549 cells [10]) was “inhibits the antiproliferative activity”, the apoptotic cells (A549 cells [11]) was 61.5 ± 1.1% and the “effect of NAC pre-treatment on apoptosis-inducing capability” value (A549 cells [11]) was “decreases the apoptosis-inducing capability”.
In the case of `ClCc1ccnc(-c2cc(CCl)ccn2)c1.F[P-](F)(F)(F)(F)F.[Ir+3].[c-]1ccccc1-c1ccccn1.[c-]1ccccc1-c1ccccn1` [Complex 2], the IC50 (HeLa) is reported as 0.52 ± 0.04 µM, the “selectivity for cancerous A549 cells over noncancerous LO2 cells” value (A549; from IC50 values) is reported as about 11 fold and the IC50 (A549) is reported as 0.4 ± 0.02 µM. For the same compound, the cross-resistance with cisplatin [1] was “not cross-resistant with cisplatin”, the IC50 [1] was 0.64 ± 0.04 µM and the IC50 (MDB-MA-231) was 0.33 ± 0.02 µM. The IC50 (PC3) was 1.4 ± 0.1 µM, the IC50 (LO2) was 4.5 ± 0.3 µM and the “complex invariant (intact)” value ([12]; 48 h) was “about 98.5%”. For the same compound, the “complex transformed (hydrolysis of chloromethyl groups)” value ([12]; 7 days) was “about 26.2%”, the “Lipophilicity (log Po/w)” value [2] was 1.28 and the “emission enhancement upon binding with BSA” value [13] was about 11.6 fold. For the same compound, the “percentage of cells with mitochondrial membrane depolarization” value (A549 cells [3]) was 85.7 ± 1.7%, the “intracellular ATP level” value (A549 cells [4]) was 30.2 ± 2.4 nM and the “impact on intracellular ATP levels” value (A549 cells [4]) was “significant dose-dependent decrease”. For the same compound, the non-mitochondrial respiration (A549 cells [5]) was “decrease”, the “ATP production (coupled respiration, OCR)” value (A549 cells [5]) was “dose-dependent decrease” and the “basal OCR” value (A549 cells [5]) was “decrease”. For the same compound, the “increase of mean fluorescent intensity (MFI) of DCF” value (A549 cells [6]) was “approximately 5.5 fold”, the “effect of NAC pre-treatment on antiproliferative potency” value (A549 cells [7]) was “significantly diminishes” and the “percentage of cells in the G0/G1 phase” value (A549 cells [8]) was 85.3 ± 4.4%. For the same compound, the “increase of caspase-3/7 activity” value [9] was “approximately 1.6 fold”, the “effect of z-VAD-fmk pre-treatment on antiproliferative activity” value (A549 cells [10]) was “inhibits the antiproliferative activity” and the apoptotic cells (A549 cells [11]) was 17.5 ± 0.8%. The “effect of NAC pre-treatment on apoptosis-inducing capability” value (A549 cells [11]) was “decreases the apoptosis-inducing capability”, the “selective killing of cancer cells in co-culture” value (A549/LO2 coculture) was “most of the A549 cells (blue nuclei) are stained positively by both annexin V and PI, while the LO2 cells are still viable” and the “No. of down-regulated genes sets (p< 0.05, FC> 2)” value (A549 cells [14]) was 715. For the same compound, the “No. of up-regulated genes sets (p< 0.05, FC> 2)” value (A549 cells [14]) was 507.
`F[P-](F)(F)(F)(F)F.OCc1ccnc(-c2cc(CO)ccn2)c1.[Ir+3].[c-]1ccccc1-c1ccccn1.[c-]1ccccc1-c1ccccn1` [Complex 1] showed an IC50 (HeLa) of 10 ± 0.9 µM, an IC50 (A549) of 24 ± 2 µM and an IC50 [1] of 42.2 ± 2.7 µM. It also gave an IC50 (MDB-MA-231) of 24.5 ± 1.9 µM, an IC50 (PC3) of over 100 µM and an IC50 (LO2) of over 100 µM. For the same compound, the “Lipophilicity (log Po/w)” value [2] was 0.23 and the “impact on intracellular ATP levels” value (A549 cells [4]) was “not obvious”.
In the case of `N.N.[Cl][Pt][Cl]` [Cisplatin, reference compound], the IC50 (HeLa) is reported as 18.8 ± 1.4 µM, the IC50 (A549) is reported as 22.4 ± 2 µM and the IC50 [1] is reported as 120 ± 6.5 µM. The IC50 (MDB-MA-231) was 27.5 ± 2.5 µM, the IC50 (PC3) was 23.8 ± 2 µM and the IC50 (LO2) was 26.9 ± 1.9 µM.
`F[P-](F)(F)(F)(F)F.Fc1c[c-]c(-c2ccccn2)c(F)c1.Fc1c[c-]c(-c2ccccn2)c(F)c1.OCc1ccnc(-c2cc(CO)ccn2)c1.[Ir+3]` [Complex 3] gave an IC50 (HeLa) of 2.7 ± 0.2 µM, an IC50 (A549) of 16.8 ± 1.2 µM and an IC50 [1] of 17.8 ± 1.4 µM. For the same compound, the IC50 (MDB-MA-231) was 12.3 ± 1.1 µM, the IC50 (PC3) was 38 ± 1.9 µM and the IC50 (LO2) was 8.1 ± 0.5 µM. The “Lipophilicity (log Po/w)” value [2] was 1.09 and the “impact on intracellular ATP levels” value (A549 cells [4]) was “not obvious”.
